This is an account of results in ChEMBL document CHEMBL3259814, “Synthesis and biological evaluation of compounds which contain pyrazole, thiazole and naphthalene ring as antitumor agents” (Bioorg Med Chem Lett, 2014).

The test system of data set [1] is HeLa. Briefly: Antimetastatic activity against human HeLa cells at 0.08 to 0.12 uM by transwell migration assay. It is filed as functional, cell-based. Put shortly: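 HeLa cell migration was tested at 0.08, 0.10 and 0.12 µM. Migrating cells are expressed as a percentage of an untreated control set at 100%. Data are mean ± SD, with p < 0.05 versus control.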
Data set [2] can be described thus: Antiproliferative activity against human BGC823 cells assessed as growth inhibition after 24 to 48 hrs by CCK8 assay. It is filed as functional, cell-based. Conditions: BGC-823. The procedure, abridged: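 The CCK8 assay was run on BGC823 cells alongside HeLa and HepG2 cells. Inhibition of cell proliferation was reported as IC50.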
For data set [3], the target named is Epidermal growth factor receptor (Homo sapiens, UniProt P00533). It is filed as cell-based, Sf-9.
The nature of data set [4]: Antiproliferative activity against human macrophages assessed as alteration in cell morphology after 24 hrs by CCK8 assay. It counts as cell-based, Macrophage. In general terms: Tetrazolium dyes change colour on reduction, which living cells bring about.
The subject of a further data set is HepG2. The experiment in a line: cells. It counts as functional, cell-based. The settings on record: Homo sapiens.
In data set [5] the test system is HeLa. Briefly: cells. It is filed as functional, cell-based. The settings on record: Homo sapiens.
In data set [6] the test system is HeLa. Briefly: Toxicity against human HeLa cells assessed as survival at 0.14 uM by CCK8 assay. It is filed as cell-based. Put shortly: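 HeLa survival ratio was measured against compound concentration by CCK8 assay, including 0.14 µM. This was done before the migration testing.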

Calls of active or inactive are those of the source. The calls are words filed in the database; no cut-off is given here.

Chain of Epidermal growth factor receptor (P00533 whole entry): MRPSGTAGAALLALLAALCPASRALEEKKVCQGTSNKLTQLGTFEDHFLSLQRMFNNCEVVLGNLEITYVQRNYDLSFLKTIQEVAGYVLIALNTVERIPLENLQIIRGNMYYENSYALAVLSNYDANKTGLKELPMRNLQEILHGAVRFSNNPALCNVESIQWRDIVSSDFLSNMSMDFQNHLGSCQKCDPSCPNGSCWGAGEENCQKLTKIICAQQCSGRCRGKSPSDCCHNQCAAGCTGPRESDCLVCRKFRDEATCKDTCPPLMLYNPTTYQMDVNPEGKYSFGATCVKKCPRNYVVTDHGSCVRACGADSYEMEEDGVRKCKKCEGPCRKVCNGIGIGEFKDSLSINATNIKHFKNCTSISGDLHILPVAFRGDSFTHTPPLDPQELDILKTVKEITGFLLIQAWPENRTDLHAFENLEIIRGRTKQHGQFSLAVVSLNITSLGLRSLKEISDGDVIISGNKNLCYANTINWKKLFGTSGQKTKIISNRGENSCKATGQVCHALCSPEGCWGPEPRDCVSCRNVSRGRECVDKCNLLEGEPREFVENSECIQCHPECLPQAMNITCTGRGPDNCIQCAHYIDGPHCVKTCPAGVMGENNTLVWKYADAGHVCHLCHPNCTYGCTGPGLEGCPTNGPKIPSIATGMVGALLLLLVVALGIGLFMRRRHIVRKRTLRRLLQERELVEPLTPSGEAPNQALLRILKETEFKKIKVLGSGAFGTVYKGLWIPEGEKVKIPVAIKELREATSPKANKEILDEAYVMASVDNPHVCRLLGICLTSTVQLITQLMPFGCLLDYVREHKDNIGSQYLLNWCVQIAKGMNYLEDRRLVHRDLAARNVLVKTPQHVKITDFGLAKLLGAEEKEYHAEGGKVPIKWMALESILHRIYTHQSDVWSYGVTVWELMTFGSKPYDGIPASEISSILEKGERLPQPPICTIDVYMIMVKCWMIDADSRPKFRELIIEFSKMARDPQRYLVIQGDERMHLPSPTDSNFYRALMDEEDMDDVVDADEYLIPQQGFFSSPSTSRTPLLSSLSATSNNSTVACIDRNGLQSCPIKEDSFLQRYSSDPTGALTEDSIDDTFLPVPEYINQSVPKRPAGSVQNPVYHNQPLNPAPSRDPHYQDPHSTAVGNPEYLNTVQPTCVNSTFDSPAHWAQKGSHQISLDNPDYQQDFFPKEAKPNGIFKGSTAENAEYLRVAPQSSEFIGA

On to `Cc1ccc(C2=NN(C3=NC(=O)CS3)C(c3ccc4ccccc4c3)C2)cc1C` (centres undefined), for which, in the data set on HeLa [1], the result was Active. For the same molecule, the IC50 (commonly the point on the concentration scale where inhibition reaches its midpoint) stood at 6.02 µM in data set [2], 0.12 µM in data set [3], 8.49 µM with HepG2 and 0.86 µM in the data set with HeLa [5]. In data set [4], the cytotoxic concentration (CC50) – broadly, the concentration at which the toxic effect on the cells reaches its halfway point – at 24 h amounted to 397 µM. Further, the Activity entry in the data set on HeLa [6] is “Non-toxic”.
In the case of `O=C1CSC(N2N=C(c3ccc(F)cc3)CC2c2cccc3ccccc23)=N1` (centres undefined), the IC50 in data set [2] was determined as 19.3 µM; with HepG2, 19.5 µM; in the data set on HeLa [5], 11.2 µM.
For `COc1ccc(C2=NN(C3=NC(=O)CS3)C(c3ccc4ccccc4c3)C2)cc1` (centres undefined), the IC50 in data set [2] stood at 6.94 µM; with HepG2 it was 10.4 µM; with HeLa [5] it was 1.48 µM. Also, the half-maximal cytotoxic concentration (CC50) at 24 h in data set [4] was 363 µM.
Turning to `COc1ccc(C2=NN(C3=NC(=O)CS3)C(c3cccc4ccccc34)C2)cc1` (centres undefined), the 50% inhibitory concentration (IC50) amounted to 8.21 µM in data set [2], 5.53 µM in data set [3], 7.85 µM in the data set on HepG2 and 2.54 µM in the data set on HeLa [5]. Also, in data set [4], the CC50 at 24 h came to 273 µM.
As to `O=C1CSC(N2N=C(c3ccc(Cl)cc3)CC2c2ccc3ccccc3c2)=N1` (centres undefined), the values for the IC50 (in data set [2]; with HepG2; in the data set with HeLa [5]) were 13.2 µM, 20.4 µM and 6.32 µM, respectively.
Turning to `O=C1CSC(N2N=C(c3ccc(Cl)cc3)CC2c2cccc3ccccc23)=N1` (centres undefined), the IC50 stood at 16.4 µM in data set [2], 16.4 µM in the data set on HepG2 and 8.84 µM in the data set on HeLa [5].
On to `Cc1ccc(C2=NN(C3=NC(=O)CS3)C(c3cccc4ccccc34)C2)cc1C` (centres undefined), for which the half-inhibitory concentration (IC50) in data set [2] came out at 7.11 µM; in data set [3] it was 1.32 µM; in the data set on HepG2, 5.94 µM; in the data set on HeLa [5] it was 1.33 µM. The 50% cytotoxic concentration (CC50) at 24 h in data set [4] was found to be 383 µM.
Turning to `O=C1CSC(N2N=C(c3ccccc3)CC2c2ccc3ccccc3c2)=N1` (centres undefined), the half-inhibitory concentration (IC50) turned out to be 8.86 µM in data set [2], 6.31 µM in data set [3], 15.7 µM in the data set with HepG2 and 3.18 µM in the data set on HeLa [5]. In addition, in data set [4], the CC50 at 24 h worked out at 345 µM.
As for `Cc1ccc(C2=NN(C3=NC(=O)CS3)C(c3cccc4ccccc34)C2)cc1` (centres undefined), the 50% inhibitory concentration (IC50) in data set [2] was found to be 10 µM; in the data set on HepG2, 8.66 µM; in the data set on HeLa [5], 3.21 µM.
Consider `O=C1CSC(N2N=C(c3ccc(Br)cc3)CC2c2cccc3ccccc23)=N1` (centres undefined), for which the figures for the half-maximal inhibitory concentration (IC50) (in data set [2]; with HepG2; with HeLa [5]) were 14.6 µM, 13.4 µM and 5.81 µM, respectively.
Regarding `O=C1CSC(N2N=C(c3ccc(F)cc3)CC2c2ccc3ccccc3c2)=N1` (centres undefined), the concentration for half-maximal inhibition (IC50) in data set [2] was found to be 14.9 µM; with HepG2, 24.1 µM; in the data set on HeLa [5] it was 9.17 µM.
In the case of `O=C1CSC(N2N=C(c3ccc(Br)cc3)CC2c2ccc3ccccc3c2)=N1` (centres undefined), the values for the IC50 (in data set [2]; in the data set with HepG2; in the data set on HeLa [5]) were 11.7 µM, 18.2 µM and 4.22 µM, respectively.
For the molecule `O=C1CSC(N2N=C(c3ccccc3)CC2c2cccc3ccccc23)=N1` (centres undefined), the IC50 turned out to be 11.2 µM in data set [2], 10.1 µM with HepG2 and 4.62 µM in the data set with HeLa [5].
Take `Cc1ccc(C2=NN(C3=NC(=O)CS3)C(c3ccc4ccccc4c3)C2)cc1` (centres undefined): the IC50 is 7.79 µM in data set [2], 3.25 µM in data set [3], 12.7 µM with HepG2 and 1.76 µM in the data set with HeLa [5].
